# Assay results from ChEMBL document CHEMBL1149315, “Insertion of an aspartic acid moiety into cyclic pseudopeptides: synthesis and biological characterization of potent antagonists for the human Tachykinin NK-2 receptor” (J Med Chem, 2004).
# Activity calls are given as the source filed them.
# Target: T1, Substance-K receptor (Homo sapiens, UniProt P21452)
# T1 sequence (P21452 whole entry): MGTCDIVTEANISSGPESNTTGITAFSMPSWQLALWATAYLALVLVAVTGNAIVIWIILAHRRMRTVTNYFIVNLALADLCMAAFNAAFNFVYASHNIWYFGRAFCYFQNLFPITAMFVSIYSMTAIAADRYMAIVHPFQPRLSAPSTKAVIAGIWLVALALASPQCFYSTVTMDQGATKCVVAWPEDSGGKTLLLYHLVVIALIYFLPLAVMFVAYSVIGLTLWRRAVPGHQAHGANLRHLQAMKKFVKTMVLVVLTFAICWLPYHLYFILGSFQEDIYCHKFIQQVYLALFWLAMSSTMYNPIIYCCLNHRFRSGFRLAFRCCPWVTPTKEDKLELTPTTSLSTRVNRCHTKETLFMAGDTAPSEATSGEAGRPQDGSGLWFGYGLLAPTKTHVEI
# Test: Displacement of [125I]neurokinin A from human NK2 receptor expressed in CHOK1 cells
# Format: cell-based, CHO-K1
# Settings: not given
# Procedure, shortened: (§1)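 Competition binding was run on membranes of cells stably transfected with the human receptor: U-373MG for NK-1, CHO-K1 for NK-2 and NK-3. NK-1 used [3H][Sar9]SP sulfone at 1.2 nM. Affinity is given as pKi (−log Ki).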
row,Structure (SMILES),Ki
1,O=C1C[C@@H](NC2CCOCC2)C(=O)NC[C@@H](Cc2ccccc2)NC(=O)[C@H](Cc2ccccc2)NC(=O)[C@H](Cc2c[nH]c3ccccc23)N1,0.0631 nM (antagonist)
2,N[C@H]1CC(=O)N[C@@H](Cc2c[nH]c3ccccc23)C(=O)N[C@@H](Cc2ccccc2)C(=O)N[C@H](Cc2ccc(Cl)c(Cl)c2)CNC1=O,0.2 nM (antagonist)
3,NS(=O)(=O)N1CCN(CC(=O)N[C@@H]2CC(=O)N[C@@H](Cc3c[nH]c4ccccc34)C(=O)N[C@@H](Cc3ccccc3)C(=O)N[C@H](Cc3ccccc3)CNC2=O)CC1,0.1 nM (antagonist)
4,N[C@@H]1CC(=O)N[C@@H](Cc2c[nH]c3ccccc23)C(=O)N[C@@H](Cc2ccccc2)C(=O)N[C@H](Cc2ccc(Cl)c(Cl)c2)CNC1=O,0.158 nM (antagonist)
5,O=C1C[C@H](NC2CCOCC2)C(=O)NC[C@@H](Cc2ccccc2)NC(=O)[C@H](Cc2ccccc2)NC(=O)[C@H](Cc2c[nH]c3ccccc23)N1,1 nM (antagonist)
6,O=C1C[C@@H](N2CCOCC2)C(=O)NC[C@@H](Cc2ccc(Cl)c(Cl)c2)NC(=O)[C@H](Cc2ccccc2)NC(=O)[C@H](Cc2c[nH]c3ccccc23)N1,0.251 nM (antagonist)
7,N[C@@H]1CC(=O)NC[C@@H](Cc2ccccc2)NC(=O)[C@H](Cc2ccccc2)NC(=O)[C@H](Cc2c[nH]c3ccccc23)NC1=O,15.8 nM (antagonist)
8,O=C1C[C@@H](N2CCCCC2)C(=O)NC[C@@H](Cc2ccccc2)NC(=O)[C@H](Cc2ccccc2)NC(=O)[C@H](Cc2c[nH]c3ccccc23)N1,1.58 nM (antagonist)

# Target: T2, Substance-K receptor (Oryctolagus cuniculus) (UniProt P79218)
# T2 sequence (whole entry): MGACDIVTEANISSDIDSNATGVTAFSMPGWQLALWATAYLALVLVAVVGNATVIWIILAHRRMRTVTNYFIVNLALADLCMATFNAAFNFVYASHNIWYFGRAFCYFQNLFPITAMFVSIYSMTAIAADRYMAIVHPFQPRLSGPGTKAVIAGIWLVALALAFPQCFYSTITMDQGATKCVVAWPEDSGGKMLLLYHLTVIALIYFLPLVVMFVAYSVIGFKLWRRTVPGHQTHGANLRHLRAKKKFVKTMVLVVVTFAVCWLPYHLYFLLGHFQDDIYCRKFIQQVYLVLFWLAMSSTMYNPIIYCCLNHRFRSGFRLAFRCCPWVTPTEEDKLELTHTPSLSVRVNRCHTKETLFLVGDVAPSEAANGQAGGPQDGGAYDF
# Test: Antagonist activity at NK2 receptor in rabbit pulmonary artery assessed as effect on neurokinin A-induced mechanical activity
# Format: functional
# Settings: filed as antagonist
# Procedure, shortened: (§2)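 Isolated smooth muscle strips were held in oxygenated (96% O2/4% CO2) Krebs–Henseleit at NaCl 119, NaHCO3 25, KH2PO4 1.2, MgSO4 1.5, CaCl2 2.5, KCl 4.7 and glucose 11 mM. Cumulative agonist concentration–response curves were run after 15 min antagonist incubation. pKB = log(dose ratio − 1) − log[antagonist], as the mean of individual values.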
row,Structure (SMILES),pKb
1,O=C1C[C@@H](NC2CCOCC2)C(=O)NC[C@@H](Cc2ccccc2)NC(=O)[C@H](Cc2ccccc2)NC(=O)[C@H](Cc2c[nH]c3ccccc23)N1,9.2
2,N[C@H]1CC(=O)N[C@@H](Cc2c[nH]c3ccccc23)C(=O)N[C@@H](Cc2ccccc2)C(=O)N[C@H](Cc2ccc(Cl)c(Cl)c2)CNC1=O,8.6
3,N[C@@H]1CC(=O)N[C@@H](Cc2c[nH]c3ccccc23)C(=O)N[C@@H](Cc2ccccc2)C(=O)N[C@H](Cc2ccc(Cl)c(Cl)c2)CNC1=O,8.1
4,O=C1C[C@H](NC2CCOCC2)C(=O)NC[C@@H](Cc2ccccc2)NC(=O)[C@H](Cc2ccccc2)NC(=O)[C@H](Cc2c[nH]c3ccccc23)N1,8.6
5,O=C1C[C@@H](N2CCOCC2)C(=O)NC[C@@H](Cc2ccc(Cl)c(Cl)c2)NC(=O)[C@H](Cc2ccccc2)NC(=O)[C@H](Cc2c[nH]c3ccccc23)N1,8.4
6,N[C@@H]1CC(=O)NC[C@@H](Cc2ccccc2)NC(=O)[C@H](Cc2ccccc2)NC(=O)[C@H](Cc2c[nH]c3ccccc23)NC1=O,7.2
7,O=C1C[C@@H](N2CCCCC2)C(=O)NC[C@@H](Cc2ccccc2)NC(=O)[C@H](Cc2ccccc2)NC(=O)[C@H](Cc2c[nH]c3ccccc23)N1,8.2

# Target: T3, Substance-K receptor (Rattus norvegicus) (UniProt P16610)
# T3 sequence (whole entry): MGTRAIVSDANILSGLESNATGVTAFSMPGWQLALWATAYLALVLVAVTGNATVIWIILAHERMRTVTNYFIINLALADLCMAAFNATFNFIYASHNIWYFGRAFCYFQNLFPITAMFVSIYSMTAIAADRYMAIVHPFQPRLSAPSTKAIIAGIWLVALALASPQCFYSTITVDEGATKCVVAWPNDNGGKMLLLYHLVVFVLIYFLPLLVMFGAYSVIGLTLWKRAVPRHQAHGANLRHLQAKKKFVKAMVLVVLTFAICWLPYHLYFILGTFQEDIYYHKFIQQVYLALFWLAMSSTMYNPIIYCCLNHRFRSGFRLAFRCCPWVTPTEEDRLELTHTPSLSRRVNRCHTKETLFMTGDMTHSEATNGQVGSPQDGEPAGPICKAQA
# Test: Antagonist activity at NK2 receptor in rat urinary bladder assessed as effect on beta-Ala8]NKA(4-10)-induced mechanical activity
# Format: functional
# Settings: filed as antagonist
# Procedure, shortened: as §2
row,Structure (SMILES),pKb
1,O=C1C[C@@H](NC2CCOCC2)C(=O)NC[C@@H](Cc2ccccc2)NC(=O)[C@H](Cc2ccccc2)NC(=O)[C@H](Cc2c[nH]c3ccccc23)N1,9.1
2,N[C@H]1CC(=O)N[C@@H](Cc2c[nH]c3ccccc23)C(=O)N[C@@H](Cc2ccccc2)C(=O)N[C@H](Cc2ccc(Cl)c(Cl)c2)CNC1=O,8.9
3,NS(=O)(=O)N1CCN(CC(=O)N[C@@H]2CC(=O)N[C@@H](Cc3c[nH]c4ccccc34)C(=O)N[C@@H](Cc3ccccc3)C(=O)N[C@H](Cc3ccccc3)CNC2=O)CC1,9.5
4,O=C1C[C@@H](N2CCOCC2)C(=O)NC[C@@H](Cc2ccc(Cl)c(Cl)c2)NC(=O)[C@H](Cc2ccccc2)NC(=O)[C@H](Cc2c[nH]c3ccccc23)N1,8

# Target: Substance-P receptor (Cavia porcellus) (UniProt P30547)
# Test: Antagonist activity at NK1 receptor in guinea pig ileum assessed as effect on substance P methyl ester-induced mechanical activity
# Format: functional, tissue-based
# Settings: not given
# Procedure, shortened: as §2
# Chain of Substance-P receptor (Cavia porcellus) (P30547 whole entry): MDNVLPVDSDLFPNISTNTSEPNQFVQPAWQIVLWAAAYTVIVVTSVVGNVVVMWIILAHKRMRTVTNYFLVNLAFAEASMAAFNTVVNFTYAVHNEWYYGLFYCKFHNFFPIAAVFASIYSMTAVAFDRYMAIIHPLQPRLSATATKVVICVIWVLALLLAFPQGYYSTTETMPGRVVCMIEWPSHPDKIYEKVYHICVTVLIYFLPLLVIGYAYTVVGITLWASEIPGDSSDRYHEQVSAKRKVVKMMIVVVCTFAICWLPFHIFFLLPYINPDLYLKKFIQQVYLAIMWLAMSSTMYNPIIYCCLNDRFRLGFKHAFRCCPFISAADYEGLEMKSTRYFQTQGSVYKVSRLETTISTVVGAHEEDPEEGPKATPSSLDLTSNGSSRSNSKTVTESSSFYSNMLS
row,Structure (SMILES),pKb
1,NS(=O)(=O)N1CCN(CC(=O)N[C@@H]2CC(=O)N[C@@H](Cc3c[nH]c4ccccc34)C(=O)N[C@@H](Cc3ccccc3)C(=O)N[C@H](Cc3ccccc3)CNC2=O)CC1,< 5.5

# Same assay, conditions: filed as antagonist
row,Structure (SMILES),pKb
1,O=C1C[C@@H](NC2CCOCC2)C(=O)NC[C@@H](Cc2ccccc2)NC(=O)[C@H](Cc2ccccc2)NC(=O)[C@H](Cc2c[nH]c3ccccc23)N1,6.1

# Target: T4, Neuromedin-K receptor (Cavia porcellus) (UniProt P30098)
# T4 sequence (whole entry): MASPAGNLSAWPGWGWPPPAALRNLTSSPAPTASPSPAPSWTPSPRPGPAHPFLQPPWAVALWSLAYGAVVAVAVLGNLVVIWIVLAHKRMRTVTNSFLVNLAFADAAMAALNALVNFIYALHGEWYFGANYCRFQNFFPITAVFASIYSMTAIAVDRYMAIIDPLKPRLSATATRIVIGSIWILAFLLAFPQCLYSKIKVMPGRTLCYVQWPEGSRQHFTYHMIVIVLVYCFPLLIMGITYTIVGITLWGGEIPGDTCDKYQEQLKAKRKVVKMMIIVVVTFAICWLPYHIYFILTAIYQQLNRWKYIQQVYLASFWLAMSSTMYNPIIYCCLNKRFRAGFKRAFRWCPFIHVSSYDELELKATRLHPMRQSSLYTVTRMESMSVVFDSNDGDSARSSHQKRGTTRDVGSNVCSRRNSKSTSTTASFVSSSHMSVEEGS
# Test: Antagonist activity at NK3 receptor in guinea pig ileum assessed as effect on senktide-induced mechanical activity
# Format: functional, tissue-based
# Settings: filed as antagonist
row,Structure (SMILES),pKb
1,O=C1C[C@@H](NC2CCOCC2)C(=O)NC[C@@H](Cc2ccccc2)NC(=O)[C@H](Cc2ccccc2)NC(=O)[C@H](Cc2c[nH]c3ccccc23)N1,6.4
2,NS(=O)(=O)N1CCN(CC(=O)N[C@@H]2CC(=O)N[C@@H](Cc3c[nH]c4ccccc34)C(=O)N[C@@H](Cc3ccccc3)C(=O)N[C@H](Cc3ccccc3)CNC2=O)CC1,5.9

# Target: Substance-P receptor (Homo sapiens, UniProt P25103)
# Test: Displacement of [3H][Sar9]SP sulfone from human NK1 receptor expressed in U373MG cells
# Format: cell-based, U-373MG ATCC
# Settings: not given
# Procedure, shortened: as §1
# Chain of Substance-P receptor (P25103 whole entry): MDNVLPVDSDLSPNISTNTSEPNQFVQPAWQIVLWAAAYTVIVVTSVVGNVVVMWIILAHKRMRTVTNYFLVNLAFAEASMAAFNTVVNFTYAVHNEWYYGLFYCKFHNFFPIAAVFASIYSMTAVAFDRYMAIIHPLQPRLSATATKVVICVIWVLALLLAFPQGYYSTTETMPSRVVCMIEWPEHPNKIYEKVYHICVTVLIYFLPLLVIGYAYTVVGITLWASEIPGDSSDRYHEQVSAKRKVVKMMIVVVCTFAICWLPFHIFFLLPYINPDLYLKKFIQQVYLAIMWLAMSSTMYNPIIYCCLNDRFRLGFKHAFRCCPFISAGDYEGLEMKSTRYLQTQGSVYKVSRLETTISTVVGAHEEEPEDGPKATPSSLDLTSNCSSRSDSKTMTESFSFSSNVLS
row,Structure (SMILES),Ki
1,NS(=O)(=O)N1CCN(CC(=O)N[C@@H]2CC(=O)N[C@@H](Cc3c[nH]c4ccccc34)C(=O)N[C@@H](Cc3ccccc3)C(=O)N[C@H](Cc3ccccc3)CNC2=O)CC1,200 nM (antagonist)

# Target: T5, Neuromedin-K receptor (Homo sapiens, UniProt P29371)
# T5 sequence (P29371 whole entry): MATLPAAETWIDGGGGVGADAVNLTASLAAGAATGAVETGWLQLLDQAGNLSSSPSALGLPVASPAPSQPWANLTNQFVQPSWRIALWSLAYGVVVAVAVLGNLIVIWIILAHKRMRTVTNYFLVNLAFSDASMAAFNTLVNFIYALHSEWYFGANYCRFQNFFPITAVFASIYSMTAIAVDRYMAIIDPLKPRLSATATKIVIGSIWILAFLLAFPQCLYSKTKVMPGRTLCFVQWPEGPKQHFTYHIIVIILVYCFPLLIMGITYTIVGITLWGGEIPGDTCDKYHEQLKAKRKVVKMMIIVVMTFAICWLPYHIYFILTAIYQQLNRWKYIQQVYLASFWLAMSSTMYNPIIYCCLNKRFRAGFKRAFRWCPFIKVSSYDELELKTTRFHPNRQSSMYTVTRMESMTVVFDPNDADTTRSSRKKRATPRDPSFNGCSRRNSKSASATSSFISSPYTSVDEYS
# Test: Displacement of [125I][MePhe7]NKB from human NK3 receptor expressed in CHOK1 cells
# Format: cell-based, CHO-K1
# Settings: not given
# Procedure, shortened: as §1
row,Structure (SMILES),Ki
1,NS(=O)(=O)N1CCN(CC(=O)N[C@@H]2CC(=O)N[C@@H](Cc3c[nH]c4ccccc34)C(=O)N[C@@H](Cc3ccccc3)C(=O)N[C@H](Cc3ccccc3)CNC2=O)CC1,7940 nM (antagonist)

# Tested on: Cavia porcellus
# Test: Inhibition of [beta-Ala8]NKA(4-10)-induced bronchoconstriction in anesthetized Dunkin Hartley guinea pig at 100 nmol/kg, it relative to control
# Format: functional, organism-based
# Settings: 10 nmol/kg, in the assay text read “10 nmol/kg” for “100 nmol/kg”
# Procedure, shortened: (§3)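 Male Dunkin Hartley guinea pigs (350–400 g) were anesthetized with urethane 1.5 g/kg sc, kept at 36 °C and ventilated at 60 strokes/min. After two reproducible control responses to agonist (1 nmol/kg iv, jugular vein), antagonist was given intratracheally near the bronchial bifurcation. Dosing was 5 and 30 min before challenge, with challenges repeated every 30 min up to 4 h. Bronchoconstriction = insufflation pressure rise over basal (mmHg), expressed as % inhibition of control.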
row,Structure (SMILES),Activity
1,NS(=O)(=O)N1CCN(CC(=O)N[C@@H]2CC(=O)N[C@@H](Cc3c[nH]c4ccccc34)C(=O)N[C@@H](Cc3ccccc3)C(=O)N[C@H](Cc3ccccc3)CNC2=O)CC1,Active

# Tested on: Cavia porcellus
# Test: Inhibition of [beta-Ala8]NKA(4-10)-induced bronchoconstriction in intratracheally dosed anesthetized Dunkin Hartley guinea pig
# Format: functional
# Settings: Trachea, inhaled or nasal
# Procedure, shortened: as §3
row,Structure (SMILES),ED50 [µmol/kg]
1,NS(=O)(=O)N1CCN(CC(=O)N[C@@H]2CC(=O)N[C@@H](Cc3c[nH]c4ccccc34)C(=O)N[C@@H](Cc3ccccc3)C(=O)N[C@H](Cc3ccccc3)CNC2=O)CC1,0.00027
